Assay results published in ChEMBL document CHEMBL1157373, “Dual targeting of DNA gyrase and topoisomerase IV: target interactions of heteroaryl isothiazolones in Staphylococcus aureus” (Antimicrob Agents Chemother, 2007).
≈ marks a conversion by molar mass, not a printed value.

How the values were obtained:
[1] = test system: Staphylococcus aureus; assay: Antibacterial activity against Staphylococcus aureus ACH-0203 isolate with gyrA Ser84Leu and grlA Ser80Phe, Ala116Val mutant after 24 hrs by broth microdilution method; type: functional
Procedure, shortened: (§1)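 Broth microdilution per CLSI guidelines. MIC taken as the lowest concentration preventing visible growth at 24 h. Each MIC determined at least twice.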

[2] = test system: Staphylococcus aureus; assay: Antibacterial activity against Staphylococcus aureus ACH-0206 isolate with gyrA Ser84Leu mutant after 24 hrs by broth microdilution method; type: functional; procedure, shortened: as §1
[3] = Inhibition of Staphylococcus aureus wild-type topoisomerase 4 decatenation activity assessed as unlinking of DNA microcircles from kinetoplast DNA
Procedure, shortened: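 S. aureus topo IV reconstituted from His-purified recombinant GrlA and GrlB (E. coli BL21(DE3)pLysS expression), mixed 1:1 molar on ice 10 min. 0.1 μg catenated kDNA with 2 U enzyme, 30 min at 37°C in 1 mM ATP, 5 mM DTT, 5 mM MgCl2, 50 μg/ml BSA, 50 mM Tris-HCl pH 7.5, 250 mM potassium glutamate. Products on 1% agarose gel, ethidium-stained, quantitated; IC50 by nonlinear regression.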

[4] = test system: Staphylococcus aureus; assay: Antibacterial activity against Staphylococcus aureus ACH-0216 isolate with grlA Ser80Phe mutant after 24 hrs by broth microdilution method; type: functional; procedure, shortened: as §1
[5] = test system: Staphylococcus aureus; assay: Antibacterial activity against Staphylococcus aureus BSA678 isolate with gyrA Ser84Leu, Ser85Pro and grlA Ser80Phe, Glu84Lys mutant after 24 hrs by broth microdilution method
[6] = test system: Staphylococcus aureus; assay: Antibacterial activity against Staphylococcus aureus ACH-0218 isolate with grlA Glu84Lys mutant after 24 hrs by broth microdilution method; type: functional; procedure, shortened: as §1
[7] = Inhibition of Staphylococcus aureus […] topoisomerase 4 grlA S80F mutant decatenation activity assessed as unlinking of DNA microcircles from kinetoplast DNA
Procedure, shortened: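 Recombinant S. aureus GrlA (Ser80Phe) and GrlB were mixed 1:1 molar on ice for 10 min. kDNA (0.1 μg) with 2 U enzyme, 30 min at 37°C, in 1 mM ATP, 5 mM MgCl2, 250 mM K-glutamate, 50 mM Tris pH 7.5. Reactions stopped with EDTA, run on 1% agarose-TBE and ethidium-stained, minicircles quantitated. IC50 by nonlinear regression.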

[8] = test system: Staphylococcus aureus; assay: Antibacterial activity against Staphylococcus aureus ATCC 29213 after 24 hrs by broth microdilution method; type: functional; settings: ATCC 29213, 24 h; procedure, shortened: as §1
[9] = test system: Staphylococcus aureus; assay: Antibacterial activity against Staphylococcus aureus ACH-0204 isolate with gyrA Ser84Leu mutant after 24 hrs by broth microdilution method; type: functional; procedure, shortened: as §1
[10] = test system: Staphylococcus aureus; assay: Antibacterial activity against Staphylococcus aureus ACH-0221 isolate with gyrA Ser84Leu mutant after 24 hrs by broth microdilution method; type: functional; procedure, shortened: as §1
[11] = test system: Staphylococcus aureus; assay: Antibacterial activity against Staphylococcus aureus ACH-0201 isolate with gyrA Ser84Leu, Glu88Val and grlA Ser80Phe, Ala116Val mutant after 24 hrs by broth microdilution method; type: functional
[12] = test system: Staphylococcus aureus; assay: Antibacterial activity against Staphylococcus aureus ACH-0126 isolate with gyrA Ser84Leu and grlA Ser80Phe mutant after 24 hrs by broth microdilution method; type: functional
[13] = test system: Staphylococcus aureus; assay: Antibacterial activity against Staphylococcus aureus ACH-0129 isolate with gyrA Ser84Leu, Glu88Val and grlA Ser80Phe, Ala116Val mutant after 24 hrs by broth microdilution method; type: functional
[14] = test system: Staphylococcus aureus; assay: Antibacterial activity against Staphylococcus aureus ACH-0192 isolate with gyrA Ser84Leu and grlA Ser80Phe, Ala116Val mutant after 24 hrs by broth microdilution method; type: functional
[15] = test system: Staphylococcus aureus; assay: Antibacterial activity against Staphylococcus aureus ACH-0231 isolate with gyrA Ser84Leu, Glu88Lys and grlA Ser80Tyr, Glu84Gly mutant after 24 hrs by broth microdilution method; type: functional
[16] = test system: Staphylococcus aureus; assay: Antibacterial activity against Staphylococcus aureus ACH-0141 isolate with gyrA Ser84Leu, Glu88Val and grlA Ser80Phe, Ala116Val mutant after 24 hrs by broth microdilution method; type: functional
[17] = target: DNA gyrase subunit A (Staphylococcus aureus, UniProt P20831, S84L); assay: Inhibition of Staphylococcus aureus DNA gyrase gyrA S84L mutant supercoiling activity assessed as effect on conversion of relaxed pBR322 DNA to supercoiled form
[18] = test system: Staphylococcus aureus; assay: Antibacterial activity against Staphylococcus aureus ATCC 700699 isolate with gyrA Ser84Leu, Glu409Lys and grlA Ser80Phe mutant after 24 hrs by broth microdilution method; type: functional; settings: ATCC 700699, 24 h
[19] = test system: Staphylococcus aureus; assay: Antibacterial activity against Staphylococcus aureus BSA643 isolate with gyrA Ser84Leu and grlA Ser80Tyr, Glu84Gly mutant after 24 hrs by broth microdilution method; type: functional
[20] = test system: Staphylococcus aureus; assay: Antibacterial activity against Staphylococcus aureus NY2746 isolate with gyrA Ser84Leu and grlA Ser80Phe mutant after 24 hrs by broth microdilution method; type: functional
[21] = test system: Staphylococcus aureus; assay: Antibacterial activity against Staphylococcus aureus ACH-0186 isolate with gyrA Ser84Leu and grlA Ser80Phe, Ala116Val mutant after 24 hrs by broth microdilution method; type: functional
[22] = test system: Staphylococcus aureus; assay: Antibacterial activity against Staphylococcus aureus ATCC 33591 isolate after 24 hrs by broth microdilution method; type: functional; settings: ATCC 33591, 24 h; procedure, shortened: as §1
[23] = test system: Staphylococcus aureus; assay: Antibacterial activity against Staphylococcus aureus ACH-0210 isolate with gyrA Ser84Leu and grlA Ser80Phe mutant after 24 hrs by broth microdilution method; type: functional

| Structure (SMILES) | MIC [1] | MIC [2] | IC50 [3] | MIC [4] | MIC [5] | MIC [6] | IC50 [7] | MIC [8] | MIC [9] | MIC [10] | MIC [11] | MIC [12] | MIC [13] | MIC [14] | MIC [15] | MIC [16] | MIC [18] | MIC [19] | MIC [20] | MIC [21] | other results |
| --- | --- | --- | --- | --- | --- | --- | --- | --- | --- | --- | --- | --- | --- | --- | --- | --- | --- | --- | --- | --- | --- |
| O=C(O)c1cn(C2CC2)c2cc(N3CCNCC3)c(F)cc2c1=O [CIPROFLOXACIN] | 128 µg/mL (≈ 386 µM) | 0.5 µg/mL (≈ 1.51 µM) | 3 µM | 2 µg/mL (≈ 6.04 µM) | 128 µg/mL (≈ 386 µM) | 2 µg/mL (≈ 6.04 µM) | > 40 µM | 0.25 µg/mL (≈ 0.754 µM) | 0.5 µg/mL (≈ 1.51 µM) | 1 µg/mL (≈ 3.02 µM) |  |  |  |  |  |  |  |  |  |  |  |
| CO/N=C1\CN(c2nc3c(cc2F)c(=O)c(C(=O)O)cn3C2CC2)CC1CN (centres undefined) [GEMIFLOXACIN] | 32 µg/mL (≈ 82.2 µM) | 0.125 µg/mL (≈ 0.321 µM) | 0.4 µM | 0.125 µg/mL (≈ 0.321 µM) | 64 µg/mL (≈ 164 µM) | 0.125 µg/mL (≈ 0.321 µM) | 9.8 µM | 0.03 µg/mL (≈ 0.077 µM) | 0.125 µg/mL (≈ 0.321 µM) | 0.5 µg/mL (≈ 1.28 µM) | 8 µg/mL (≈ 20.5 µM) | 4 µg/mL (≈ 10.3 µM) | 8 µg/mL (≈ 20.5 µM) | 8 µg/mL (≈ 20.5 µM) | > 64 µg/mL | 4 µg/mL (≈ 10.3 µM) | 4 µg/mL (≈ 10.3 µM) | 32 µg/mL (≈ 82.2 µM) | 32 µg/mL (≈ 82.2 µM) | 4 µg/mL (≈ 10.3 µM) | IC50 [17]: > 300 µM; MIC [22]: 0.06 µg/mL (≈ 0.154 µM); MIC [23]: 4 µg/mL (≈ 10.3 µM) |
| CC[n+]1c(-c2ccccc2)c2cc(N)ccc2c2ccc(N)cc21.[Br-] [HOMIDIUM BROMIDE] | 32 µg/mL | 4 µg/mL |  | 4 µg/mL | 4 µg/mL | 16 µg/mL |  | 4 µg/mL | 4 µg/mL | 16 µg/mL | 2 µg/mL | 4 µg/mL | 4 µg/mL | 2 µg/mL | 16 µg/mL | 4 µg/mL | > 64 µg/mL | 16 µg/mL | 16 µg/mL | 1 µg/mL | MIC [22]: 16 µg/mL; MIC [23]: 2 µg/mL |
| COc1c(N2C[C@@H]3CCCN[C@@H]3C2)c(F)cc2c(=O)c(C(=O)O)cn(C3CC3)c12 [MOXIFLOXACIN] | 32 µg/mL (≈ 79.7 µM) | 0.125 µg/mL (≈ 0.311 µM) | 1 µM | 0.25 µg/mL (≈ 0.623 µM) | > 64 µg/mL | 0.25 µg/mL (≈ 0.623 µM) | 11.9 µM | 0.06 µg/mL (≈ 0.149 µM) | 0.125 µg/mL (≈ 0.311 µM) | 0.5 µg/mL (≈ 1.25 µM) | 16 µg/mL (≈ 39.9 µM) | 4 µg/mL (≈ 9.96 µM) | 8 µg/mL (≈ 19.9 µM) | 16 µg/mL (≈ 39.9 µM) | 32 µg/mL (≈ 79.7 µM) | 16 µg/mL (≈ 39.9 µM) | 4 µg/mL (≈ 9.96 µM) | 16 µg/mL (≈ 39.9 µM) | 8 µg/mL (≈ 19.9 µM) | 16 µg/mL (≈ 39.9 µM) | MIC [23]: 4 µg/mL (≈ 9.96 µM) |
